The list is not random: actives were taken first. Their share in the collection is about 2%.
NR1D1 modulator: modulates human Rev-erb alpha binding to DNA. P20393. Rev-erbα–FITC-DNA binding, fluorescence polarization, 90 min. activity, % at 10 µM. 370,000 tested, 0.79% active. AID 1259318;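 active = activity above about 14%, limit read from the data; passing the limit was not always enough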;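 note: 0% = DMSO wells with 35 nM protein and 100% = DMSO wells with 750 nM protein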
NR2E3 ag-1: activates human photoreceptor nuclear receptor NR2E3 | GST-NR2E3/biotin-RetCOR TR-FRET, 1536-well | AID 2300 | inhibition of corepressor binding, % at 4.78 µM | Q9Y5X4 | 320,000 tested, 0.12% active;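 active = percent inhibition above the cutoff of mean plus 3 SD of all tested compounds, set per screening campaign, cut at about 20% in these data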;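 note: 0% = DMSO wells and 100% = biotin wells as full block of FRET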
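system = GST-tagged NR2E3 plus biotinylated RetCOR corepressor | input = 1.35 nM GST-NR2E3 | also added = 7 nM biotin-RetCOR | schedule = 5 h incubation at 4 °C | measured by = TR-FRET with europium anti-GST and streptavidin-D2, 340 nm excitation | read-out = percent loss of FRET ratio relative to control wells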
Neddylation inh: blocks human cullin neddylation. 360,000 tested, 0.58% active. AID 651699. calls only at 25 µM. P61081+Q13564. TR-FRET cullin neddylation, biochemical; in the data active = inhibition above about 36%
Target sequence (P61081 whole entry, looked up): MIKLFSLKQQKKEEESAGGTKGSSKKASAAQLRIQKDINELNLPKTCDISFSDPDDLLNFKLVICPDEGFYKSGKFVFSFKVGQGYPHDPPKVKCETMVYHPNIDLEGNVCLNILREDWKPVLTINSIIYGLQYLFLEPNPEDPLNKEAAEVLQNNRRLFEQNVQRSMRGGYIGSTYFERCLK
Target sequence (Q13564 whole entry, looked up): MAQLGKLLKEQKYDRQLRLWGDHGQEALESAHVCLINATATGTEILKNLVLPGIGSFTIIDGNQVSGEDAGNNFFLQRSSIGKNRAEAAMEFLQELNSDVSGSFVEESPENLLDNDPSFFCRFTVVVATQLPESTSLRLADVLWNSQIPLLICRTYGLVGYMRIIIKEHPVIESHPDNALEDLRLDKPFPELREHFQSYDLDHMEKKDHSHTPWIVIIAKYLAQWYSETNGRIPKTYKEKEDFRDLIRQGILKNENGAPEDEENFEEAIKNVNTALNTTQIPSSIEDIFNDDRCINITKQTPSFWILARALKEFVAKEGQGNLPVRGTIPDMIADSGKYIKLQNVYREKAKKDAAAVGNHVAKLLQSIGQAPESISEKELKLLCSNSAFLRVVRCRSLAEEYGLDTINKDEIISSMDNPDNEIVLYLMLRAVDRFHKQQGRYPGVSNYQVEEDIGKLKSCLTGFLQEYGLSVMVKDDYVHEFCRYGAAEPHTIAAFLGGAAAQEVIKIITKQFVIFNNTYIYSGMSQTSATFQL
PG9 binder: small molecules binding HIV-1 gp120 antibody PG9; AID 624416; TR-FRET gp120-PG9 antibody binding; inhibition, % at 6.7 µM; 360,000 tested, 0.43% active; in the data active = inhibition above about 8.5%
NR2E3 ag-2: activates human NR2E3 receptor | inhibition of corepressor binding, % at 3.98 µM | AID 602229 | 360,000 tested, 0.35% active | CHO-S Gal4-NCOR/VP16-NR2E3 two-hybrid, luciferase | Q9Y5X4;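 active = inhibition above the mean of all tested compounds plus 3 SD, cut at about 70% in these data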;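 note: 0% = DMSO with NR2E3 transfected cells and 100% = cells lacking NR2E3 construct; higher means lower luciferase signal from less NR2E3 corepressor binding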
PG9 binder conf: PG9 antibody binding, confirmed. shares compounds with PG9 binder. TR-FRET PG9 antibody binding, biochemical. inhibition, % at 6.7 µM. 1,500 tested, 90% active; in the data active = inhibition above about 9%
PGV04 Ab binding: binds control antibody PGV04 in PG9 binder counter-screen. TR-FRET PGV04 antibody-gp120 binding, biochemical. AID 651604. inhibition, % at 6.7 µM. shares compounds with PG9 binder. 1,500 tested, 95% active; in the data active = inhibition above about 9.5%
PG9 bind DR: PG9 antibody binding, dose response. shares compounds with PG9 binder. IC50, µM. AID 651848. 95 tested, under 10 active. TR-FRET PG9 antibody-gp120 binding inhibition; in the data active = IC50 below about 10 µM
PGV04 binding DR: binds control antibody PGV04 in PG9 counter-screen | shares compounds with PG9 binder | TR-FRET binding to control antibody PGV04 | IC50, µM | 95 tested, 20% active | AID 651937
PG126 DR counter: binds control antibody PG126 in PG9 counter-screen; IC50, µM; AID 651939; shares compounds with PG9 binder; 95 tested, 20% active; TR-FRET binding to antibody PG126, counterscreen
Starred values were filed as active, the others as inactive. Cut-off read from the data, not from the text of the source, unless noted: active = IC50 below about 9 µM; inactive = the rest.

O=C(CSc1ccccc1)NCC1(N2CCOCC2)CCCCC1 was read as NR1D1 modulator 2, NR2E3 ag-1 -1, Neddylation inh inactive, PG9 binder -1 and NR2E3 ag-2 -22.
For S=c1[nH]nc(-c2cc(-c3ccccc3)n[nH]2)n1/N=C/c1cccc2ccccc12 the results were NR1D1 modulator -8.
For O=C(O)c1cccc(N2C(=O)c3cc4cccc(Br)c4cc3C2=O)c1 the results were NR1D1 modulator 5, NR2E3 ag-1 15, Neddylation inh inactive, PG9 binder 14*, NR2E3 ag-2 -9, PG9 binder conf 16* and PGV04 Ab binding 22*.
`CC(C)Oc1ccc(C(=O)Nc2ccc(NC(=O)c3ccco3)c(Cl)c2)cc1` gave NR1D1 modulator 8, NR2E3 ag-1 4, PG9 binder 11*, NR2E3 ag-2 -43, PG9 binder conf 16* and PGV04 Ab binding 23*.
For CCc1c(C(=O)Nc2cc(C)ccc2OC)[nH]c(C)c1C(C)=O the results were NR1D1 modulator -2, NR2E3 ag-1 1, Neddylation inh inactive, PG9 binder 20*, NR2E3 ag-2 -19, PG9 binder conf 19* and PGV04 Ab binding 24*.
`C[C@H](NC(=O)C[C@@H]1CC[C@H]2[C@@H](COC[C@H](O)CN2Cc2ccc(C(F)(F)F)cc2)O1)c1ccccc1` gave NR1D1 modulator 1, Neddylation inh inactive, PG9 binder 8.8*, PG9 binder conf 14* and PGV04 Ab binding 19*.
For CCCN1C(=O)C2(C(C(=O)c3ccc(C)o3)=C(O)C(=O)N2CCCOC)c2ccccc21 (centres undefined) the results were NR1D1 modulator 0, NR2E3 ag-1 6, Neddylation inh inactive, PG9 binder 9.2*, NR2E3 ag-2 12, PG9 binder conf 18* and PGV04 Ab binding 22*.
Screening COc1ccc(CC(=O)Nc2ccc(N3CCN(c4ccc(OC)cc4)CC3)c(C#N)c2)cc1 returned NR1D1 modulator 8, NR2E3 ag-1 2, Neddylation inh inactive, PG9 binder 9.1*, NR2E3 ag-2 -15, PG9 binder conf 18* and PGV04 Ab binding 24*.
CC(C)c1ccc(OCC(=O)NC(=S)Nc2ccc3c4c(cccc24)CC3)cc1 was read as NR1D1 modulator 7, NR2E3 ag-1 6, Neddylation inh inactive, PG9 binder 11*, NR2E3 ag-2 -4, PG9 binder conf 11* and PGV04 Ab binding 12*.
CC(C)C[C@@H]1CN(CCCC[C@H]2CNC(=O)C(=O)N2CCC2CCCCC2)C(=O)C(=O)N1CCc1ccc(O)cc1 was read as NR1D1 modulator 1, Neddylation inh inactive, PG9 binder 0 and NR2E3 ag-2 6.
Cc1ccc(-n2nc3c(N4CCC(C(=O)NCc5ccccc5C)CC4)nnc(C)c3c2C)cc1 was read as NR2E3 ag-1 -44, Neddylation inh inactive and NR2E3 ag-2 33.
Cc1csc(NC(=O)COc2ccc3c(C)cc(=O)oc3c2)n1 was read as NR1D1 modulator -8, NR2E3 ag-1 -42, Neddylation inh inactive, PG9 binder 15*, NR2E3 ag-2 -15, PG9 binder conf 21* and PGV04 Ab binding 30*.
`COc1ccc(-c2c(Sc3ccccc3)c3cc(-c4ccc(OC)c(F)c4)ccc3n2C)cc1` gave NR1D1 modulator 3, Neddylation inh inactive, PG9 binder 27*, NR2E3 ag-2 8, PG9 binder conf -13 and PGV04 Ab binding 36*.
Screening COc1cccc(CNC(=O)c2cccc(S(=O)(=O)N3CCN(C)CC3)c2)c1 returned NR1D1 modulator 0, NR2E3 ag-1 1, Neddylation inh inactive, PG9 binder 0 and NR2E3 ag-2 16.
Screening CCn1c(=O)cc(OCC(=O)Nc2nc(C)cs2)c2ccccc21 returned NR1D1 modulator 22, NR2E3 ag-1 6, Neddylation inh inactive, PG9 binder 13*, NR2E3 ag-2 -15, PG9 binder conf 30* and PGV04 Ab binding 49*.
Screening Cn1c(CNC(=O)C2CCCCC2)cc2cc(Cl)ccc21 returned NR1D1 modulator 5, NR2E3 ag-1 7, Neddylation inh inactive, PG9 binder 19*, NR2E3 ag-2 -30, PG9 binder conf 22* and PGV04 Ab binding 34*.
O=C(CCCCCn1c(=S)[nH]c2cc3c(cc2c1=O)OCO3)NCCc1ccccc1 was read as NR1D1 modulator 18, NR2E3 ag-1 14, Neddylation inh inactive, PG9 binder 20*, NR2E3 ag-2 -3, PG9 binder conf 17* and PGV04 Ab binding 24*.
`Cc1ccc(C(c2c(NC(=O)c3ccco3)sc(C)c2C)N2CCOCC2)cc1` (centres undefined) gave NR1D1 modulator -3, PG9 binder -1 and NR2E3 ag-2 -15.
CCOc1cc(N2CCOCC2)c(OCC)cc1NC(=O)c1cc(C)cc(C)c1 was read as NR1D1 modulator 0, NR2E3 ag-1 -1, Neddylation inh inactive, PG9 binder -3 and NR2E3 ag-2 4.
For O=C(NCC(F)(F)F)c1cc2c(c(-c3cccc(-c4ccccc4F)c3)n1)[C@@H](CCO)N(C(=O)CC1CC1)C2 the results were NR1D1 modulator 8, Neddylation inh inactive, PG9 binder -1 and NR2E3 ag-2 -9.
`CCn1c(=O)cc(OCC(=O)Nc2ccc(C)cn2)c2ccccc21` gave NR1D1 modulator 1, NR2E3 ag-1 -4, Neddylation inh inactive, PG9 binder 0 and NR2E3 ag-2 5.
